Shown are actives, neighbours in structure and some others; about 2.1% of the full set was active somewhere.
TNF necrop inh – inhibitors of TNF-alpha triggered necroptosis, primary screen, cell-based, Jurkat FADD-/-, single concentration; Jurkat FADD-/- TNF necroptosis rescue, ATP luminescence, 24 h; 0 = TNF only, 100 = no-TNF cells; activation (protection from cell death), % at 10 µM; hit rate 0.068% among 220,000; AID 463075, 2010;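 active means activation, meaning protection from cell death, of at least 50% relative to plate controls; inactive means activation below 50%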;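 further: necroptosis triggered by 40 ng/mL TNF-alpha added together with compound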
RanGTP-Impb inh – inhibitors of RanGTP-importin-beta interaction, primary screen, biochemical, FRET, CFP-Ran, YFP-importin-beta, homogeneous; Ran GTPase (GTP-bound) - importin-beta complex; cell-free CFP-Ran/YFP-importin-beta FRET ratio; inhibition, % (no concentration beside the values); hit rate 1.1% among 300,000;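 active means more than half of the replicate wells show a fall in the fluorescence ratio signal beyond about 16%, limit read from the data, passing the limit was not always enough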
zVAD death inh – inhibitors of zVAD-triggered necroptosis, primary screen, L929 cells | viability rescue, % at 10 µM | L929 zVAD necroptosis rescue, ATP luminescence, 24 h; with zVAD 60 µM | AID 1377, 2008 | hit rate 0.38% among 220,000;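 active means activation, scaled between plate controls, above about 75%, limit read from the data; inactive means activation under that limit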
Runt-CBFb FRET – inhibitors of RUNX1 Runt–CBFb binding, primary screen, biochemical, FRET, Cerulean-Runt, Venus-CBFb, uHTS. Runt-related transcription factor 1 (Homo sapiens) + Core-binding factor subunit beta …. Cerulean-Runt/Venus-CBFb FRET ratio 530/480, 1 h. inhibition, % at 20 µM. hit rate 0.46% among 220,000. AID 1496, 2009;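 active means inhibition over about 50% at 20 µM in the single-dose screen, limit read from the data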
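Schedule: protein complex preformed 1 h, compound exposure 1 h, room temperature, dark; test system: Cerulean-labeled Runt domain protein; amount: 100 nM per protein; buffer or medium: Tris 50 mM pH 7.5, KCl, K2SO4, 0.01% BSA; read-out: loss of energy transfer signal; detection: FRET fluorescence; controls: 5 µM unlabeled CBFb as full-inhibition high control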
Hck-Nef inh – inhibitors of Nef-activated human Hck kinase, primary screen, biochemical, Z-Lyte FRET, 384-well, Hck-YEEI; hit rate 0.68% among 220,000; inhibition, % at 20 µM; AID 463187, 2010; Recombinant Hck-YEEI plus Nef, Z-Lyte FRET kinase assay;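 active means Hck-Nef kinase inhibition above about 50%, limit read from the data; inactive means inhibition below that limit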
Target sequence (P08631 whole entry, looked up): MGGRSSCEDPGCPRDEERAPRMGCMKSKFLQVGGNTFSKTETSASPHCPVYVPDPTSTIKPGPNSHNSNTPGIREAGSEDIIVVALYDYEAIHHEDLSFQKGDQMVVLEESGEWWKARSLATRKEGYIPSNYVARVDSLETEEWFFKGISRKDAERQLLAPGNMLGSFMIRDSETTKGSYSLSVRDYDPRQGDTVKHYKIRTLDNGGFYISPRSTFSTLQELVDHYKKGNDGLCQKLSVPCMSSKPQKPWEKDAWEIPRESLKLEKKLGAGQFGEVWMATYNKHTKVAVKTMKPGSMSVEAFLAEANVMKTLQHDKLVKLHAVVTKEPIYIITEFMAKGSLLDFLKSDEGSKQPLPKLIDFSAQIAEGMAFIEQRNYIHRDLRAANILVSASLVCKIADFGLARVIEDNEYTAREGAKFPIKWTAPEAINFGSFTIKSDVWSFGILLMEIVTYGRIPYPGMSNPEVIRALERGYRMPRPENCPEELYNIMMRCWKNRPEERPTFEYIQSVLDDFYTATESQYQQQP
Runt-SMMHC FRET – inhibitors of RUNX1 Runt–CBFb-SMMHC binding, primary screen, biochemical, FRET, Cerulean-Runt, Venus-CBFb-SMMHC, uHTS; Runt-related transcription factor 1 (Homo sapiens) + Core-binding factor subunit beta …; Cerulean-Runt/Venus-CBFb-SMMHC FRET ratio 530/480, 1 h; inhibition, % at 20 µM; hit rate 0.74% among 220,000; AID 1434, 2008;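 active means mean inhibition across duplicate retests at 20 µM reaching about 50%, limit read from the data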;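 further: inhibitors lower the FRET ratio by blocking Runt binding to CBFb-SMMHC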
Numbers stand for hits; - = inactive; ? = inconclusive; . = not tested or not shown.

SMILES	TNF necrop inh	RanGTP-Impb inh	zVAD death inh	Runt-CBFb FRET	Hck-Nef inh	Runt-SMMHC FRET
CC(NCc1ccc(S(N)(=O)=O)cc1)C(=O)Nc1ccc([N+](=O)[O-])cc1Cl (stereo unspecified)	-	-	-	-	-	-
CSc1ncc(C(=O)Nc2cccc(Cl)c2)c(C)n1	.	-	.	.	.	.
Cc1ccc(S(=O)(=O)c2nc(S(C)(=O)=O)sc2N2CCC3(CC2)OCCO3)cc1	.	-	.	.	.	.
CN1CCc2nc(NC(=O)COc3ccc(C#N)cc3)sc2C1	-	22.9	-	-	-	59.2
CC(=Nc1ccc(C)cc1)c1sc2ccccc2c1O	-	73.2	-	-	-	-
CCC1(CC)NC(=O)N(CC(=O)N2N=C(c3ccc(Cl)cc3)CC2c2ccco2)C1=O (stereo unspecified)	-	-	-	-	-	-
CCCCC(=O)OCC(=O)c1[nH]c(C)c(C(C)=O)c1C	-	-	-	-	-	-
COc1ccccc1NC(=O)C1CCCN(S(=O)(=O)c2ccc(-n3cnnn3)cc2)C1 (stereo unspecified)	.	-	.	.	.	.
CCO[C@@H]1OC(C(N)=O)=C[C@H](c2ccc(C(F)(F)F)cc2)[C@H]1CCCO	-	24	-	-	-	-
O=c1[nH]c2ccccc2c(O)c1-c1ccccc1[N+](=O)[O-]	-	-	-	-	-	-
Nc1cccc2c1C(=O)N(CCOc1ccc(F)cc1)C2=O	.	26	.	.	.	.
O=C(O)C(=O)/C(=C\c1ccc(Cl)cc1)c1ccc2ccccc2n1	-	-	-	-	-	96
COCCNC(=O)Cn1cc(/C=C(\C#N)C(=O)NC2CCCC2)c2ccccc21	.	52	.	.	.	.
COc1ccc(/C=N/n2cnc3c([nH]c4ccccc43)c2=O)cc1COc1ccccn1	-	-	-	.	-	-
CC(C)=NOc1nc(N2CCOCC2)nc(N2CCOCC2)n1	-	-	-	-	-	-
CCOc1cc(-c2cc(-c3ccc(C)cc3)nc(N)c2C#N)ccc1O	-	-	-	-	-	-
COc1ccc(-c2oc3cccnc3c2C#CC2(O)CCCCC2)cc1	.	22.6	.	.	.	.
Cc1cccn2c(=O)c3cc(C#N)c(=N)n(CCCN4CCOCC4)c3nc12	-	184	-	.	-	.
CCCCNC(=O)C1Cc2cc(S(=O)(=O)N3CCCCC3)ccc2N1C(C)=O (stereo unspecified)	.	-	.	.	.	.
CC(C)(C)C(=O)CSc1nc2c(c(-c3cccs3)c1C#N)CCC2	-	62.1	-	-	-	-
COc1ccc(C2C(C(=O)c3cccs3)=C(O)C(=O)N2c2nncs2)cc1 (stereo unspecified)	-	-	-	-	-	103.3
Cc1sc2nc(CN3CCOCC3)[nH]c(=S)c2c1C	-	-	-	-	-	-
CC1(C(=O)NCc2ccccc2)Oc2ccccc2NC1=O (stereo unspecified)	-	-	-	-	-	-
CN=Cc1nc(-c2ccccc2)oc1O	-	-	-	-	-	-
CC(=O)c1cc2c(ccc3ccccc32)oc1=O	.	116	.	.	.	.
SMILES	TNF necrop inh	RanGTP-Impb inh	zVAD death inh	Runt-CBFb FRET	Hck-Nef inh	Runt-SMMHC FRET
C=CCc1cccc(/C=N/NC(=O)c2ccccc2OC)c1O	-	39.2	-	-	-	-
Cn1c2ccccc2c(=O)c2cc(C#Cc3ccccn3)ccc21	.	147.1	.	.	.	.
CCOC(=O)c1cccc(NC(=O)COc2ccc([N+](=O)[O-])cc2)c1	-	?	-	-	-	-
CCC(=O)Nc1c(S(=O)(=O)c2ccc(C)cc2)c2nc3ccccc3nc2n1C(C)c1ccccc1 (stereo unspecified)	-	-	-	-	-	74.9
Cc1ccccc1Cn1ccc(NC(=O)c2cc3nc(-c4ccco4)cc(C(F)(F)F)n3n2)n1	-	54	-	-	-	-
COc1ccc(C=Nc2cccnc2N)cc1	.	25	.	.	.	.
Cn1c2ccccc2c(=O)c2cc(C#Cc3ccsc3)ccc21	.	73.1	.	.	.	.
Cc1cccc([C@@H]2[C@@H]3C(=O)N(Cc4ccccc4)C(=O)[C@@H]3[C@]3(Cc4ccccc4)C(=O)N(c4ccc(C(F)(F)F)cc4)C(=O)N23)c1	.	-	.	.	.	.
CC(C)(O)C1Cc2cc(/C=C/C(=O)O)c(O)cc2O1 (stereo unspecified)	-	-	-	-	-	63
Cn1c2ccccc2c(=O)c2ccc(C#CC3(N)CCCCC3)cc21	.	163	.	.	.	.
Fc1cccc(NC(=S)NNc2ccccc2)c1	.	-	.	.	.	.
Nc1nc(-c2ccccc2)[nH]c(=O)c1N=O	-	-	-	-	-	-
COC(=O)c1cc2c(s1)-c1cc(F)ccc1OC2	-	-	-	-	-	-
C(=N\n1cnnc1)/c1ccc(N2CCOCC2)s1	-	-	-	-	-	70
COC(=O)c1cc(OC)c(OC)cc1NC(=S)N1CCN(c2ccccc2)CC1	-	-	-	-	-	-
Cc1cccc2c3c([nH]c12)CCN(C)C3	.	-	.	.	.	.
COc1ccc(CNC(=O)COC(=O)c2cc(-c3ccc(Cl)s3)nc3ccccc23)cc1	-	17	-	-	-	-
NS(=O)(=O)c1ccc(CCNC(=S)NC2CCCC2)cc1	-	-	-	-	-	-
O=C(CSc1ncccn1)NCc1cccc(Cl)c1	-	-	-	-	-	-
C=CCn1c(NC(=O)c2ccccc2Cl)c(C#N)c2nc3ccccc3nc21	-	124	-	-	-	86
CNC(=O)c1cc2c(ccc3ccccc32)o1	-	?	-	-	-	-
Cc1ccc(CNC(=O)C2CCC(CNc3nc(=S)[nH]c4ccccc34)CC2)cc1 (stereo unspecified)	-	27	-	-	-	-
NNc1nc2c(-c3ccc(Cl)cc3)nnn2c2ccccc12	-	-	-	-	-	-
Cc1cc(C(=O)O)ccc1-n1c(C)cc(/C=C2\SC(=O)NC2=O)c1C	.	-	.	.	.	.
Cc1ccc2c(n1)sc1c(-c3ccccc3)c(C#N)c(N)nc12	-	56.1	-	-	-	99.7
C=CCn1c(N)c(C(=O)Nc2ccc(C)c(C)c2)c2nc3ccccc3nc21	-	-	-	-	-	-
CC1=CC(=O)C(C(C)C)=C/C1=N/OC(=O)c1cccc([N+](=O)[O-])c1	-	-	-	-	-	-
CC(C)(C)NCCOc1ccc2ccccc2c1	-	31.7	-	-	-	-
